From the RNAGym collection of RNA variant scans (doi:10.1126/science.aae0568)
Variants at the floor of the assay were thinned out.

B1: tRNA (parent)
chain: GUUCCGUUGGCGUAAUGGUAACGCGUCUCCCUCCUAAGGAGAAGACUGCGGGUUCGAGUCCCGUACGGAACG

Variants of: B1
Assay: yeast fitness relative to wild type (ratio to wild type); higher = fitter; tRNA-Arg(CCU), competitive growth, 37 C, YPD
Method in brief: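 Changes in genotype frequencies gave Darwinian fitness relative to wild type. Frequencies were read by 100-nucleotide paired-end sequencing of gene amplicons before and after pooled Saccharomyces cerevisiae strains, carrying tRNA-Arg(CCU) gene variants at the native locus, were competed in YPD at 37°C for 24 hours in six replicates. A genotype was kept only with ≥ 100 starting reads, and estimates < 0.5 were set to 0.5.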

Variant	yeast fitness
GUUCCGUUGGCGUAAUGGUAACGAGUCUGGCUCCUAAGGAGAAGACUGUGGGUUCGAGUCCCGUACGGAACG [C24A C29G C30G C49U]	≤ 0.5
GUUCCGUUGGCGUAAUGGUAACGCGACUCCUUCCUAAGGAGAAGACUGCGGGUUCGAGUCCCGUACGAAACG [U26A C31U G68A]	0.716
GUUCCGUUGGAGUUAUGGUAACGCGUCUCGCUCCUAAGGAGAAGACUGCGGGUUCGAGUCCCGUACGGAACG [C11A A14U C30G]	≤ 0.5
GCUCCGUUGGCGUAAUGGUAACGCGUCUCCCUCCUAAGGAGAAGGCUGCGGGUUCCAGUCCCGUACGGAACG [U2C A45G G56C]	0.575
GAUCCGUUGGCGUAAUGGUAACGCGUCUCCCUCCUAAGGGGAAGACUGCGGGUUCGAGUCCCGUACGGAACG [U2A A40G]	0.932
GUUCCGUUGGCGUAAUGGUAACGCGUUUCCCUCCUAAGGAGAGGACUGCGGCUUCGAGUCCUAUACGGAACG [C27U A43G G52C C62U G63A]	≤ 0.5
GUUCUGUUGCCGUAAUGGUAUUGCGUCUCCCCCCUAAGGAGAAGAUUGCGGGUUCGAGUCGCGUACGGAACG [C5U G10C A21U C22U U32C C46U C61G]	≤ 0.5
GUUCCGUUGGUGAAAUGGUAACGCGUGUCCCUCCUAAGGAGAAGAAUGGGGGUUCGAGUCCCGUACGGAACG [C11U U13A C27G C46A C49G]	≤ 0.5
GUUCCGUUGGCGUAAUGGUAACGCGUCCCCCUCCUAAGGAGAAGACUGCGGGUUCGUGUCCCGUACGGAACG [U28C A57U]	0.823
GUUCCGUUGGCGUAAUGGUAACACGUCUCCUUCCUAAGGAGAAGACUGCGGGUUCUAGUCCCGUUCGCAACG [G23A C31U G56U A65U G68C]	≤ 0.5
GUUCCGUUGGCGUAAGGGUAACGCGUCUCCCUCCUAAGGAGAAGACUGCGGGUCCGAGUACCGUACGGAACG [U16G U54C C60A]	≤ 0.5
GUUCCGUUGGCGUAAUGGUAACGCGUCUCCCUCCUAAGGAGAAGCCUGCGGGUUCGAGUCCGGUACGGAACG [A45C C62G]	0.718
GUUCCGUUGGAGUAAUGGUAACGCGUCUCCCUCCUAAGGAGAAGACUGCGGGUUCGAGCACCGAACGGAACG [C11A U59C C60A U64A]	≤ 0.5
GUUCCGUUGGCGUAUUGGUAACGCGUCUCCCUUCUGAGGAGAAGACUGCGGGUUCGAGUCCGGUACGGCACG [A15U C33U A36G C62G A69C]	≤ 0.5
GUUCCGUUGGCGUAAUGGUAAUGCGUCUGCCUUCUAAGGAGAAGACUGCGGGUUCGAGUCUCGUACGGCACG [C22U C29G C33U C61U A69C]	≤ 0.5
GUUCCGUUGGCGUAAUGGUAACGUGUCUUCCUCCUAAGGAGAAGACUGUGUGUUCGAGUCCCGUACGGAACG [C24U C29U C49U G51U]	≤ 0.5
GUUCCGUUGGCGUAAUGGUAUCGCGUCUCCCUCCUAAGGAGAAGACUGCAGGUUCGAGUCCCGUACGGAACG [A21U G50A]	0.629
GUUCCGUUGGCGUAAUGGUACCGCGUCUCCCACCUAAGGAGAAGAAUGCGGGUUCGAGUCCCGACCGGAACG [A21C U32A C46A U64A A65C]	≤ 0.5
GUUACGUUGGCGUAAUGGUAACGCGGCUCCCUCCUAAGGAGAACACUGCGGGUUCGAAUCCCGUACGGAACG [C4A U26G G44C G58A]	0.535

Variant	yeast fitness
GUUCCCUUGGCGGAAUGAUAACGCGUCUCCCUCCUAAGGAGAAGACUGCGGGUUGGAGUCCCGUACGGAACG [G6C U13G G18A C55G]	≤ 0.5
GUUCCGUUGGCGUAAUGGUAACGCGUCUCCCUCAAAAGGAGAAGACUGAGGGUUUGAGUCCCGUACGGAACG [C34A U35A C49A C55U]	≤ 0.5
GUUCCGUUGGCGUAAUGGUAACGGGUCUCACUCCUAAGGCGAAGACUGCGGGUUCGAGUCCCGUACGGAACG [C24G C30A A40C]	0.547
GUUCCGUUGGCGUAAUGGUAACGCGUCUCCCUCCUAAGGAGAAGACUGCGGGUCCGAGUCUCGUACGGAACG [U54C C61U]	0.868
GUUCCGUAGGUGUAAUGGUGACGCCUCUCCCUCCUAAGCAGAAGACUGCGGGUUCGAGUCCCGUACGGAACG [U8A C11U A20G G25C G39C]	≤ 0.5
GUUCCGUUGGAGUAAUGGUAACGCGUCUCCGUUCUAAGGAGAAGACUGCGGGUUCGAGUCGCGAACGGAACG [C11A C31G C33U C61G U64A]	≤ 0.5
GUUCCCUUGACGUAAGGGUAACGCGUCUCCAUCCUAAGGAGAAGACUGCGGGUUCGAGUCCCGUACGGAACG [G6C G10A U16G C31A]	≤ 0.5
GUUCCGUUGGCGUAAUGGUUACGCGUCGCCCUUCGAAGGAGAAGACUGCGGGUUCGAGUACCGUACGGAACG [A20U U28G C33U U35G C60A]	≤ 0.5
GUUCCGUUGGCGUAAUGGUAACGCGUCUCCCUCCUCAGGAGAAGACACCGGGUUCGAGUCCGGUACGGAACG [A36C U47A G48C C62G]	≤ 0.5
GUUCCGUUGGCGUAAUGGUAACGCGUCUCCCUCUUGAGGAGAAGUCUGCGGGUUCGAGUCCCGAACGGAACG [C34U A36G A45U U64A]	≤ 0.5
GUUCCGUUGGCGUAAUGGUAACACGUCUCCCUCCUAAGGAGAAGACUGCGGGUUCGAGUCCCGUACGGACCG [G23A A70C]	0.74
GUUCCGUUGGCGUAAUGGUAACGCGUCUCCUUCCUAAGGAGAAGAGUGCUGGUUCGAGUCUCGUACGGAACG [C31U C46G G50U C61U]	≤ 0.5
GUUCCGUUGGCGUAAUGGUAACGCGUCUCCCUCCUAGGGAGAAGACUGCGGGUUCGAGUCCCGUACGCAACG [A37G G68C]	0.665
GUUCCGUUGGCGAAAUGGUAACGCGUCUCCCUCCCCUGGAGAAGACUGCCGGUUCGAGUCCCGUACGGAACG [U13A U35C A36C A37U G50C]	≤ 0.5
GUACCGUUGGCGUAAUGGUGACGCGUCUCCCUCCUAAGGAGAAGACUGCGGGUUCGAGUCCCGUACGGAACG [U3A A20G]	1
GUUCCGUUGGCGUAAUGGCAACGCGUCUCCCUCCUAAGGAGAAGACUGCGGGUUGGAGUCCCGUACGGAACG [U19C C55G]	0.676
GUUCCGUUGGCGUAAUGGUAAGGCGUCUCCCUCCUAAGGAGAAGACUGCGGGGUUGAGUCCCGUACGGAACG [C22G U53G C55U]	≤ 0.5
GUUCCGUUGGAGUAAUGGUAACGCGUCUUCCUUCUAAGGAGAAGACUGCGGGUUCGAGUCCCGUACGGAACG [C11A C29U C33U]	≤ 0.5
GUUCCGUUGGCGUAAUGGUACCGCGUCUCCCUCUUAAGGAGAAGACUGUGGGUUCGAGUCCCAUACGGUACG [A21C C34U C49U G63A A69U]	≤ 0.5
